Results taken from PMC12521504 (Communications Biology, 2025).
Where two headings read alike, the source gives them in different places.

Columns and labels:
[1] = tested on: male ICR-CD1 mice; experiment: Tail-flick assay; format: in vivo, mouse; conditions: for %MPE (group mean): 15 min
How it was run: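 Radiant-heat tail-flick in 8-week male ICR-CD1 mice (n = 6–15/group). Beam was calibrated to a 2–4 s baseline, tail tip placed 20–30 mm from the source, cut-off 10 s. Compound was given i.c.v. under isoflurane at 100 µg/mouse (also 75 µg/mouse), alone or with MERF (50 µg/mouse). […] Results are %MPE relative to pre-treatment baseline.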

[2] = tested on: male ICR-CD1 mice; experiment: Hot plate assay; format: in vivo, mouse; conditions: 15 min
How it was run: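 Male ICR-CD1 mice, 8 weeks old (n = 6–15/group), received compound i.c.v. (10 µl, 100 µg/mouse) under isoflurane, alone or with MERF (50 µg/mouse). Mice were placed on a glass platform preheated to 55 °C. Latency to shake, lick or lift the hind paw, or to jump, was timed at set points, with a 60 s cut-off. Results are %MPE = (Test−Baseline)/(60−Baseline) × 100.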

[3] = tested on: male ICR-CD1 mice; experiment: Acetic acid induced writhing test; format: in vivo, mouse; conditions: for effect of naloxone on analgesia of systemic (i.p.) compound: naloxone 5 mg/kg s.c.
[4] = tested on: male ICR-CD1 mice; experiment: Formalin induced paw licking/lifting test; format: in vivo, mouse; conditions: 2% formalin
[5] = molecular target: T1, mouse ACE (mACE) (Mus musculus, UniProt P09470); experiment: Fluorescence-based ACE enzymatic assay with Mca-[…]; format: biochemical
T1 sequence (P09470 35-1312): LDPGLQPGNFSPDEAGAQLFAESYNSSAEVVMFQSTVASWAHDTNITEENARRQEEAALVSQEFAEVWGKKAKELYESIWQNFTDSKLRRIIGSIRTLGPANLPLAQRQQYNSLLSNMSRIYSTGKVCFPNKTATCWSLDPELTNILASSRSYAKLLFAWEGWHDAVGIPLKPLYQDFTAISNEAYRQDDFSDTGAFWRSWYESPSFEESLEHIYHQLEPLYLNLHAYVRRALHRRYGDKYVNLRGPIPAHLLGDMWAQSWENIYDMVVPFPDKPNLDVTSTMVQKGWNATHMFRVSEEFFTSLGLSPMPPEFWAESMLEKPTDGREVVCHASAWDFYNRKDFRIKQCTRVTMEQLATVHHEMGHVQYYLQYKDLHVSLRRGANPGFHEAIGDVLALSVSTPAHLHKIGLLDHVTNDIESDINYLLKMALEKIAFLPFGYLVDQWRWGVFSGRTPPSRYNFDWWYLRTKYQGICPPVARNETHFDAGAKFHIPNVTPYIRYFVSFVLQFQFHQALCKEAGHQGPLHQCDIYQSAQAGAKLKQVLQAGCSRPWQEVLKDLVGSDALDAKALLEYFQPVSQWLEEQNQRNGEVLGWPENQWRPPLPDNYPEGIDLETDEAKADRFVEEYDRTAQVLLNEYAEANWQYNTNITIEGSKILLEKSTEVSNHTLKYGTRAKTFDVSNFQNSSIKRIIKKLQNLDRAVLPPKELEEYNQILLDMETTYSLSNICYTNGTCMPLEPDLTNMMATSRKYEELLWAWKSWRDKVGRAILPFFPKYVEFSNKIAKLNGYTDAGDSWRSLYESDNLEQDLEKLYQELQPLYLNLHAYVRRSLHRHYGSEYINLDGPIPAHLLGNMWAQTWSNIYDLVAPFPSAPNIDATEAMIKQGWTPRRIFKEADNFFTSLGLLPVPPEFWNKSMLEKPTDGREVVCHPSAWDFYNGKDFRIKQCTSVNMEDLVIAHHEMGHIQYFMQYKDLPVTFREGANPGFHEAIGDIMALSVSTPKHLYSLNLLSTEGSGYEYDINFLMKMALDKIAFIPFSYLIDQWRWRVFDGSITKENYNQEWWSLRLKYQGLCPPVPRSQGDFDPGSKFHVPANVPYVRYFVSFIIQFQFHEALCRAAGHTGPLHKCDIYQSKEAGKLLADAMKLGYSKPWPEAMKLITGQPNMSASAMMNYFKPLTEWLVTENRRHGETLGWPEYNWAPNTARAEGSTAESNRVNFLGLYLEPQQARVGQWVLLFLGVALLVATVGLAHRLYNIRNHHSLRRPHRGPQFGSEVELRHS

[6] = molecular target: T2, N-domain of mACE (Mus musculus, UniProt P09470); experiment: ACE N-domain specific enzymatic assay with Abz-SDK; format: biochemical
T2 sequence (P09470 35-1312): T1 sequence (P09470 35-1312)

[7] = molecular target: T3, C-domain of mACE (Mus musculus, UniProt P09470); experiment: ACE C-domain specific enzymatic assay with Abz-LFK; format: biochemical
T3 sequence (P09470 35-1312): T1 sequence (P09470 35-1312)

[8] = molecular target: T1, mouse ACE (mACE); experiment: Secondary LC-MS/MS ACE inhibition assay; format: biochemical
[9] = tested on: extracellular MERF, Met-enkephalin and Leu-enkephalin levels; format: cell-based, mouse; conditions: thiorphan 10 μM, raloxifene 500 μM
[10] = compound 100 μg/mouse + MERF 50 μg/mouse i.c.v.
[11] = compound 100 μg/mouse i.c.v. alone
[12] = compound 100 μg/mouse + MERF i.c.v.
[13] = 100 µg/animal i.c.v., 1% acetic acid i.p., 30 min
[14] = 100 µg/animal i.c.v. + naloxone 5 mg/kg s.c.
[15] = 100 µg/animal i.c.v., late phase

In the case of C[C@H](CS)C(=O)N1CCC[C@H]1C(=O)O [Captopril, captopril], the “%MPE (group mean)” value [1, 10] is reported as 68.31%, the “%MPE (group mean)” value [1, 11] is reported as 21.68% and the “%MPE (group mean)” value [2, 12] is reported as 51.30%. The “%MPE (group mean)” value [2, 11] was 10.32%, the “writhings (group mean)” value [3, 13] was 48 and the “writhings (group mean)” value ([3]; 50 mg/kg i.p., 1% acetic acid) was 57.66. The “effect of naloxone on analgesia of systemic (i.p.) compound” value [3] was “reversed by systemic naloxone”, the “paw licking/lifting duration, Phase I” value [4, 14] was 73.5 s and the “paw licking/lifting duration, Phase II” value [4, 14] was 16.25 s. For the same compound, the “paw licking/lifting duration, Phase I” value ([4]; 100 µg/animal i.c.v., 0–5 min) was 16.5 s and the “paw licking/lifting duration, Phase II” value [4, 15] was 15 s.

For O=C(O)c1nn(Cc2ccc(Cl)cc2Cl)c2ccccc12 [Lonidamine, lonidamine], the “confirmation of HTS findings in dose-response studies” value [5] was “did not confirm the HTS findings”.

For C=CCN1CC[C@]23c4c5ccc(O)c4O[C@H]2C(=O)CC[C@@]3(O)[C@H]1C5 [Naloxone, naloxone], the “analgesia of naloxone itself” value ([1]; 5 mg/kg s.c.) was “unable to induce analgesia”.

In the case of O=C(c1ccc(OCCN2CCCCC2)cc1)c1c(-c2ccc(O)cc2)sc2cc(O)ccc12 [Raloxifene, raloxifene], the IC50 [5] is reported as 102 ± 13.2 µM, the “%MPE (group mean)” value [1, 10] is reported as 34.28% and the “%MPE (group mean)” value [1, 11] is reported as 13.33%. The “%MPE (group mean)” value [2, 12] was 25.89%, the “%MPE (group mean)” value [2, 11] was 5.52% and the “writhings (group mean)” value ([3]; 100 µg/animal i.c.v. + naloxone 5 mg/kg s.c., 1% acetic acid) was 78.75. The “writhings (group mean)” value [3, 13] was 51.8, the “effect of naloxone on analgesia of systemic (i.p.) compound” value [3] was “naloxone failed to reverse the analgesic effect” and the “paw licking/lifting duration, Phase I” value [4, 14] was 69.75 s. For the same compound, the “paw licking/lifting duration, Phase II” value [4, 14] was 9.25 s, the “paw licking/lifting duration, Phase I” value ([4]; 100 µg/animal i.c.v., 0–5 min) was 10 s and the “paw licking/lifting duration, Phase II” value [4, 15] was 2 s. It also gave a Ki [6] of 180 µM, an IC50 ([6]; read-out: IC50 N-domain, 40 µM Abz-SDK(Dnp)P-OH, 35 nM mACE) of 320 µM and an IC50 [7] of 140 µM. For the same compound, the Ki [7] was 30 µM.

In the case of Cl.O=C(O)C1CCCN(CCC=C(c2ccccc2)c2ccccc2)C1 (stereo not shown) [SKF 89976A hydrochloride], the “confirmation of HTS findings in dose-response studies” value [5] is reported as “did not confirm the HTS findings”.

O=C(O)CNC(=O)C(CS)Cc1ccccc1 (stereo not shown) [Thiorphan, thiorphan] was tested, and the IC50 [5] was 2.36 ± 0.42 µM, the IC50 [8] was 3.51 ± 0.37 µM and the “effect on Met- and Leu-enkephalin levels” value [9] was “affected the levels of Met- and Leu-enkephalins”. The “%MPE (group mean)” value [1, 10] was 40.32%, the “%MPE (group mean)” value [1, 11] was 22.45% and the “%MPE (group mean)” value [2, 12] was 36.48%. The “%MPE (group mean)” value [2, 11] was 13.83%, the IC50 [6] was 1.3 ± 0.08 µM and the Ki [6] was 0.71 ± 0.045 µM. It also gave an IC50 [7] of 0.77 ± 0.046 µM, a Ki [7] of 0.17 ± 0.01 µM and a C/N selectivity factor ([7]; N-domain versus C-domain) of 4.2.

Met-enkephalin-Arg-Phe [MERF] was tested, and the “%MPE (group mean)” value ([1]; MERF 50 μg/mouse i.c.v. alone) was 6.27%.
